How the values were obtained:
[1] = system: rat arteriovenous shunt (AVS/thrombosis); assay: Rat arteriovenous shunt; type: in vivo
Procedure, shortened: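 Male Sprague Dawley rats (350–400 g) were anaesthetised with thiobutabarbital. Test compound or vehicle (35% w/v hydroxypropyl-β-cyclodextrin, 10 mmol/L phosphate buffer) was given as an IV bolus plus constant infusion: five doses, n ≥ 10/group, blinded. At 15 min, a carotid–jugular shunt with silk thread ran 15 min. CW = thread weight gain. A vehicle-proportional Imax model was fitted to CW versus plasma concentration.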

Rat pharmacokinetics = conditions: in vivo
[2] = system: fIIa formation (thrombin generation); assay: Ex vivo thrombin generation assay; type: in vivo, rat; conditions: TF 1, 5, 20 pmol/L trigger
Human fIXa = Human fIXa (Homo sapiens, UniProt P00740); assay: fIXa inhibition constant; type: biochemical
Human fIXa, sequence (P00740 227-461 limits assumed): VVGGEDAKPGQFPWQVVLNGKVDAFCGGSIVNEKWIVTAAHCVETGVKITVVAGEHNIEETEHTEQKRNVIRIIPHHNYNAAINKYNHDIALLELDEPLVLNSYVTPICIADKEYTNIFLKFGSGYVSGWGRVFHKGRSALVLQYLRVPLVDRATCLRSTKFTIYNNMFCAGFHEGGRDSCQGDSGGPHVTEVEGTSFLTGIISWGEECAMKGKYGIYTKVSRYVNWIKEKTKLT
Human fIXa, sequence (P00740 47-191 partner limits assumed): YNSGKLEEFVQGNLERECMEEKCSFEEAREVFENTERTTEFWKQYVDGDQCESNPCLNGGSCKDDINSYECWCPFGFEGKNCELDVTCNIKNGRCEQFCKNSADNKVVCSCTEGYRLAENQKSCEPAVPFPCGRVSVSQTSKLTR

fXa [3] = conditions: equal fXa occupancy human/rat
fXa [4] = assay: Calculated fXa enzyme occupancy; conditions: rat AVS
PT = assay: Ex vivo prothrombin time; type: in vivo, rat; conditions: plasma collected post-AVS, small molecule study
Procedure, shortened: (§1)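 Rats received a steady-state IV bolus-plus-infusion. A terminal blood sample was taken after the shunt and bleeding procedures into sodium citrate (11 mmol/L final). It was centrifuged at 2500g, 4°C, 15 min. One platelet-poor plasma aliquot was used for clotting times and the other for plasma drug concentration.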

aPTT = assay: Ex vivo activated partial thromboplastin time; type: in vivo, rat; conditions: plasma collected post-AVS, small molecule study
Procedure, shortened: as §1

[5] = Fraction unbound in plasma by equilibrium dialysis, rat; type: in vitro ADME
Procedure, shortened: (§2)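 Plasma fraction unbound was determined by equilibrium dialysis in triplicate. Its standard error fed simulations of clinically relevant concentration ranges.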

fXa [6] = assay: Calculated fXa enzyme occupancy; parameters: species or system human; conditions: C min 107 ng/mL, 5 mg BID SPAF dose
[7] = system: rat cuticle bleeding time (CBT); assay: Rat cuticle bleeding time; type: in vivo
Procedure, shortened: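 Same anaesthetised, IV bolus-plus-infusion rats as the shunt study. Five minutes after shunt placement, two hind-paw toe cuticles were cut at the quick. The paw was immersed in 37° lactated Ringer's, and time to bleeding cessation was recorded (10 min maximum). A linear model of CBT versus plasma concentration treated 600 s values as right-censored. Median and 5th/95th percentiles were simulated from parameter standard errors.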

[8] = Fraction unbound in plasma by equilibrium dialysis, human; type: in vitro ADME
Procedure, shortened: as §2

rat fIXa = rat fIXa (Rattus norvegicus, UniProt P16296); assay: fIXa inhibition constant; type: biochemical
rat fIXa, sequence (P16296 228-462 limits assumed): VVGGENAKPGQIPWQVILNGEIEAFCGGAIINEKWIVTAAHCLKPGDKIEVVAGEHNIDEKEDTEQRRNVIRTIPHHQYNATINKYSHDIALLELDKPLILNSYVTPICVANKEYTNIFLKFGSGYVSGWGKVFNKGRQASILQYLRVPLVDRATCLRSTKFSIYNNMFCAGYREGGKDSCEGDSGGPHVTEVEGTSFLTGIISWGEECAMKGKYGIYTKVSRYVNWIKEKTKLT
rat fIXa, sequence (P16296 40-185 partner limits assumed): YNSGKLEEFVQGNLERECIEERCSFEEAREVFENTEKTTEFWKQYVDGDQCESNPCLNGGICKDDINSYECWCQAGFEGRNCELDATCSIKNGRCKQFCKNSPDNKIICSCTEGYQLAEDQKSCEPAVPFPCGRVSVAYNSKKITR

- clearance (Rat pharmacokinetics): 12 mL/min/kg
- half-life (Rat pharmacokinetics): 51.6 min
- Ki (Human fIXa): > 30 µM
- predicted rat equivalent of C avg (fXa [3]): 24 µM
- fraction unbound [5]: 0.019
- calculated EO achieved at median C min (fXa [6]): 99.2%
- animals that reached the limit of the CBT assay (600 sec) ([7]; higher doses): 17
- Slope (slope of the drug effect on bleeding time) ([7]; linear PK/PD model of CBT vs rat plasma concentration): 29.6
- effect on CBT vs vehicle (in words) ([7]; two effective doses A4, A5): significant prolongation of the CBT
- fraction unbound [8]: 0.093 ± 0.013
- Ki (rat fIXa): > 30 µM
Compound: COc1ccc(-n2nc(C(N)=O)c3c2C(=O)N(c2ccc(N4CCCCC4=O)cc2)CC3)cc1 [Apixaban]
- target CW corresponding to the apixaban clinical C min ([1]; PK/PD model simulation at rat equivalent of clinical C min): 16 (12–24) mg
- CW reduction vs vehicle (in words) ([1]; two highest doses A4 (3/3.75 mg/kg), A5 (8/10.2 mg/kg)): significant CW reduction
- I max (maximal inhibition of CW) ([1]; vehicle-proportional Imax PK/PD model of CW vs rat plasma concentration): 0.946
- activity in TGA (in words) [2]: activity was constant across the TF concentration tested
- fXa EO required to ensure CW <50 mg in all animals (fXa [4]): > 99%
- effect on PT (in words) (PT): concentration‐dependent increase
- effect on aPTT (in words) (aPTT): concentration‐dependent increase

— paper PMC4777260 (Pharmacology Research & Perspectives, 2016)
